According to ChEMBL document CHEMBL1128354, “Fluorenylalkanoic and benzoic acids as novel inhibitors of cell adhesion processes in leukocytes” (J Med Chem, 1995):

Tests used:
[1] = organism: Homo sapiens; assay: In vitro ability to inhibit the adhesion of neutrophil activated by tumor necrosis factor (alpha-TNF) to serum-coated plastic wells.; assay type: functional, organism-based
How it was run: (§1)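 Human blood PMN, isolated and RBC-lysed, at 4×10^6/mL were preincubated with compound (from 100× DMSO stocks) for 10 min at 37 °C in wells coated with 10% pooled human serum. TNF-α was then added to 0.6 nM and adherence run for 20 min. Adherent cells quantitated by BCA protein assay. Seven dilutions in duplicate gave IC50, averaged over at least three experiments ± SEM.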

[2] = LD50 value for endothelial cells was determined; assay type: ADME, cell-based, Endothelial cell; conditions: human, read-out: LD50 (the source's name)
How it was run: (§2)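 Viability read-out for LD50: human PMN (isolated from heparinised blood of unmedicated volunteers) or endothelial cell suspension in phenol red-free medium, with compound, incubated in serum-coated wells for 30 min at 37 °C. Calcein AM (added as 2 μM solution in HBSS++) for a further 30 min. Fluorescence read at ex/em 485/535 nm from live-cell esterase cleavage.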

[3] = organism: Homo sapiens; assay: In vitro ability to inhibit the adhesion of neutrophil activated by platelet activating factor (PAF) to serum-coated plastic wells was determined; assay type: functional
How it was run: as §1, with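 “PAF” for “TNF-α”, “1 μM” for “0.6 nM”, “10” for “20”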

[4] = (§3) LD50 value for polymorphonuclear granulocytes was determined; assay type: ADME; conditions: human, read-out: LD50 (the source's name); how it was run: as §2
[5] = In vitro ability to inhibit adherence of activated polymorphonuclear granulocytes to endothelial cells using IFN gamma-(HUVEC) assay was determined; conditions: Homo sapiens
[6] = as §3; assay type: functional; conditions: Homo sapiens; read-out: LD50 (the source's name); how it was run: as §2

SMILES	IC50 [1] [µM]	also measured
CC(C)C[C@H](NC(=O)OCC1c2ccccc2-c2ccccc21)C(=O)O	78	–
O=C(Nc1ccccc1C(=O)O)OC1c2ccccc2-c2ccccc21	19	–
O=C(O)c1ccc(OCCCCC2c3cc(Cl)ccc3-c3ccc(Cl)cc32)cc1	8.1	–
O=C(O)c1ccc(CC2c3cc(Cl)ccc3-c3ccc(Cl)cc32)cc1	29.1	–
O=C(O)CCCC1c2ccccc2-c2ccccc21	97	–
O=C(O)C1c2ccccc2-c2ccccc21	> 200	–
O=C(O)c1cccc(OCCCC2c3ccccc3-c3ccccc32)c1	13.8	–
O=C(O)c1cccc(OCCCCCC2c3ccccc3-c3ccccc32)c1	5.23	–
O=C(O)c1ccc(CC2c3ccccc3-c3ccccc32)cc1	27.6	CC50 [2]: > 1000 µM; IC50 [3]: 17.8 µM; CC50 [4]: 306 µM; IC50 [5]: 91.2 µM
CC(C)(C)c1ccc2c(c1)C(Cc1ccc(C(=O)O)cc1)c1cc(C(C)(C)C)ccc1-2	> 200	–
O=C(N[C@@H](Cc1ccccc1)C(=O)O)OCC1c2ccccc2-c2ccccc21	58	–
O=C(O)c1ccccc1OCCC1c2ccccc2-c2ccccc21	73.3	–
O=C(O)CCCCC1c2ccccc2-c2ccccc21	87	–
Cc1ccc2c(c1)C(COC(=O)N[C@@H](CC(C)C)C(=O)O)c1cc(C)ccc1-2	41.7	CC50 [2]: 354 µM; IC50 [3]: 31.7 µM; CC50 [4]: 343 µM; IC50 [5]: 117 µM
O=C(O)c1ccccc1OCCCCCC1c2ccccc2-c2ccccc21	15.8	–
O=C(O)c1ccc(OCCCCC2c3ccccc3-c3ccccc32)cc1	7.53	CC50 [2]: > 1000 µM; IC50 [3]: 5.2 µM; CC50 [4]: 113 µM; IC50 [5]: 19.8 µM
O=C(O)CCCCCCCCCC1c2ccccc2-c2ccccc21	11.6	–

SMILES	IC50 [1] [µM]	also measured
O=C(Nc1ccc(C(=O)O)cc1)OCCC1c2ccccc2-c2ccccc21	30	–
O=C(O)c1cccc(OCCC2c3ccccc3-c3ccccc32)c1	31	–
O=C(O)c1ccc(OCCCCCC2c3ccccc3-c3ccccc32)cc1	7.13	CC50 [2]: > 1000 µM; IC50 [3]: 11.7 µM; CC50 [4]: 295 µM; IC50 [5]: 48.2 µM
O=C(O)c1cccc(OCCCCC2c3ccccc3-c3ccccc32)c1	6.6	–
O=C(O)c1ccc(OCCCC2c3ccccc3-c3ccccc32)cc1	15.6	CC50 [2]: > 1000 µM; IC50 [3]: 36.4 µM; CC50 [4]: 281 µM; IC50 [5]: 23.2 µM
O=C(O)CCCCCC1c2ccccc2-c2ccccc21	55.2	–
O=C(O)CCC1c2ccccc2-c2ccccc21	> 200	–
O=C(O)CC1c2ccccc2-c2ccccc21	> 200	–
O=C(O)CCCCCCCC1c2ccccc2-c2ccccc21	32.2	–
O=C(Nc1ccc(C(=O)O)cc1)OCCC1c2cc(Cl)ccc2-c2ccc(Cl)cc21	9.8	CC50 [2]: 82.3 µM; IC50 [3]: 17.8 µM; CC50 [6]: 62.5 µM; IC50 [5]: 26.1 µM
CC(C)(C)c1ccc2c(c1)C(CCCCOc1ccc(C(=O)O)cc1)c1cc(C(C)(C)C)ccc1-2	8	–
O=C(Nc1ccc(C(=O)O)cc1)OCC1c2ccccc2-c2ccccc21	> 500	–
O=C(O)c1ccccc1OCCCC1c2ccccc2-c2ccccc21	55.4	–
O=C(O)c1ccc(C2c3ccccc3-c3ccccc32)cc1	81.6	–
O=C(O)C(CCCCC1c2ccccc2-c2ccccc21)Cc1ccccc1 (stereo unspecified)	6	CC50 [2]: 72 µM; CC50 [4]: 79 µM; IC50 [5]: 10.2 µM
O=C(Nc1ccc(C(=O)O)cc1)OC1c2ccccc2-c2ccccc21	30	–
O=C(O)c1ccc(OCCC2c3ccccc3-c3ccccc32)cc1	14	–
